Activity calls are given as the source filed them. No cut-off for these calls is given here.
Assays:
Assay type in all cases: functional
LLC-PK1 = assay: Renoprotective activity in pig LLC-PK1 cells assessed as inhibition of cisplatin-induced damage by measuring cell viability up to 100 uM preincubated for 24 hrs followed by addition of Ez-Cytox reagent and measured after 2 hrs relative to control
Procedure, shortened: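 LLC-PK1 pig kidney epithelial cells were cultured in DMEM with 10% FBS, 1% penicillin/streptomycin and 4 mM L-glutamine at 37 °C, 5% CO2. Cells were seeded at 1 × 10^4 per well and allowed to adhere for 2 h. Test sample and/or 25 μM cisplatin were added and incubated for 24 h. Medium was replaced with serum-free medium plus Ez-Cytox for 2 h at 37 °C, then absorbance was read at 450 nm. N-acetyl cysteine was the positive control.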

Escherichia coli = assay: Antibacterial activity against Escherichia coli DH10B by EUCAST method; conditions: K-12 substr. DH10B
Procedure, shortened: (§1)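 Minimal inhibitory concentrations were determined by the EUCAST method, with streptomycin sulfate as the positive control.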

Staphylococcus aureus = assay: Antibacterial activity against Staphylococcus aureus NCTC 8325-4 by EUCAST method; procedure, shortened: as §1
Candida albicans = assay: Antifungal activity against Candida albicans SC5314 by CLSI M27-A3 broth microdilution method
Procedure, shortened: (§2)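 MICs were determined by broth microdilution following CLSI standard M27-A3, with fluconazole as the positive control.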

Cryptococcus neoformans = assay: Antifungal activity against Cryptococcus neoformans H99 by CLSI M27-A3 broth microdilution method; conditions: var grubii H99; procedure, shortened: as §2

`C[C@@H]1O[C@@H](Oc2cc(O)c3c(=O)c(-c4ccc(O)cc4)coc3c2)[C@H](O)[C@H](O)[C@H]1O` was tested, and the Activity (LLC-PK1; Sus scrofa) was “Active”, the MIC (Escherichia coli) was > 100 µg/mL and the MIC (Staphylococcus aureus) was > 100 µg/mL. For the same compound, the MIC (Candida albicans) was > 100 µg/mL and the MIC (Cryptococcus neoformans) was > 100 µg/mL.
For `C[C@@H]1O[C@@H](Oc2ccc(-c3coc4cc(O[C@@H]5O[C@@H](C)[C@H](O)[C@@H](O)[C@H]5O)cc(O)c4c3=O)cc2)[C@H](O)[C@H](O)[C@H]1O`, the Activity (LLC-PK1; Sus scrofa) was “Active”, the MIC (Escherichia coli) was > 100 µg/mL and the MIC (Staphylococcus aureus) was > 100 µg/mL. For the same compound, the MIC (Candida albicans) was > 100 µg/mL and the MIC (Cryptococcus neoformans) was > 100 µg/mL.
For `C[C@@H]1O[C@@H](Oc2ccc3c(=O)c(-c4ccc(O)cc4)coc3c2)[C@H](O)[C@H](O)[C@H]1O`, the Activity (LLC-PK1) was >80%, the MIC (Escherichia coli) was > 100 µg/mL and the MIC (Staphylococcus aureus) was > 100 µg/mL. The MIC (Candida albicans) was > 100 µg/mL and the MIC (Cryptococcus neoformans) was > 100 µg/mL.
With `C[C@@H]1O[C@@H](Oc2ccc(-c3coc4cc(O[C@@H]5O[C@@H](C)[C@H](O)[C@@H](O)[C@H]5O)ccc4c3=O)cc2)[C@H](O)[C@H](O)[C@H]1O` the Activity (LLC-PK1; Sus scrofa) was “Active”, the MIC (Escherichia coli) was > 100 µg/mL and the MIC (Staphylococcus aureus) was > 100 µg/mL. The MIC (Candida albicans) was > 100 µg/mL and the MIC (Cryptococcus neoformans) was > 100 µg/mL.
For `COc1cc2c(=O)c(-c3ccc(O)cc3)coc2cc1O[C@@H]1O[C@@H](C)[C@H](O)[C@@H](O)[C@H]1O`, the MIC (Escherichia coli) was > 100 µg/mL, the MIC (Staphylococcus aureus) was > 100 µg/mL and the MIC (Candida albicans) was > 100 µg/mL. For the same compound, the MIC (Cryptococcus neoformans) was > 100 µg/mL.
For `O=c1c(-c2ccc(O)cc2)coc2cc(O)ccc12` [DAIDZEIN], the Activity (LLC-PK1; Sus scrofa) was “Active”, the MIC (Escherichia coli) was > 100 µg/mL and the MIC (Staphylococcus aureus) was > 100 µg/mL. The MIC (Candida albicans) was > 100 µg/mL and the MIC (Cryptococcus neoformans) was > 100 µg/mL.
In the case of `CO[C@@H]1[C@@H](O)[C@H](C)O[C@@H](Oc2ccc(-c3coc4cc(O[C@@H]5O[C@@H](C)[C@H](O)[C@@H](O)[C@H]5O)cc(O)c4c3=O)cc2)[C@@H]1O`, the MIC (Escherichia coli) is reported as > 100 µg/mL, the MIC (Staphylococcus aureus) is reported as > 100 µg/mL and the MIC (Candida albicans) is reported as > 100 µg/mL. The MIC (Cryptococcus neoformans) was > 100 µg/mL.
In the case of `CO[C@@H]1[C@@H](O)[C@H](C)O[C@@H](Oc2ccc(-c3coc4cc(O[C@@H]5O[C@@H](C)[C@H](O)[C@@H](OC)[C@H]5O)ccc4c3=O)cc2)[C@@H]1O`, the Activity (LLC-PK1; Sus scrofa) is reported as “Active”, the MIC (Escherichia coli) is reported as > 100 µg/mL and the MIC (Staphylococcus aureus) is reported as > 100 µg/mL. The MIC (Candida albicans) was > 100 µg/mL and the MIC (Cryptococcus neoformans) was > 100 µg/mL.
`CO[C@@H]1[C@@H](O)[C@H](C)O[C@@H](Oc2ccc(-c3coc4cc(O[C@@H]5O[C@@H](C)[C@H](O)[C@@H](OC)[C@H]5O)cc(O)c4c3=O)cc2)[C@@H]1O` was tested, and the Activity (LLC-PK1; Sus scrofa) was “Active”, the MIC (Escherichia coli) was > 100 µg/mL and the MIC (Staphylococcus aureus) was > 100 µg/mL. The MIC (Candida albicans) was > 100 µg/mL and the MIC (Cryptococcus neoformans) was > 100 µg/mL.
`O=c1c(-c2ccc(O)cc2)coc2cc(O[C@@H]3O[C@H](CO)[C@@H](O)[C@H](O)[C@H]3O)cc(O)c12` [GENISTIN] was tested, and the Activity (LLC-PK1; Sus scrofa) was “Active”, the MIC (Escherichia coli) was > 100 µg/mL and the MIC (Staphylococcus aureus) was > 100 µg/mL. The MIC (Candida albicans) was > 100 µg/mL and the MIC (Cryptococcus neoformans) was > 100 µg/mL.
With `O=c1c(-c2ccc(O)cc2)coc2cc(O[C@@H]3O[C@H](CO)[C@@H](O)[C@H](O)[C@H]3O)ccc12` [DAIDZIN] the Activity (LLC-PK1) was >80%, the MIC (Escherichia coli) was > 100 µg/mL and the MIC (Staphylococcus aureus) was > 100 µg/mL. The MIC (Candida albicans) was > 100 µg/mL and the MIC (Cryptococcus neoformans) was > 100 µg/mL.

— ChEMBL document CHEMBL3994602, “Termisoflavones A-C, Isoflavonoid Glycosides from Termite-Associated Streptomyces sp. RB1” (2016)
